Hits are enriched below; roughly 1.9% of the tested compounds scored in any of these assays.
UCH37 DUB inh: inhibitors of human UCH37 deubiquitinase, primary screen, biochemical, Ub-AMC cleavage, fluorescence | Ubiquitin carboxyl-terminal hydrolase isozyme L5 (Homo sapiens), Q9Y5K5 | actives 0.33% (n = 330,000) | purified proteasome/UCH37 | inhibition, % (test concentration not listed);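 active means mean inhibition over replicate wells above about 20%, limit read from the data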;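 further: 0% = compound-free wells with enzyme and 100% = wells lacking proteasome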
Target sequence (Q9Y5K5 whole entry, looked up): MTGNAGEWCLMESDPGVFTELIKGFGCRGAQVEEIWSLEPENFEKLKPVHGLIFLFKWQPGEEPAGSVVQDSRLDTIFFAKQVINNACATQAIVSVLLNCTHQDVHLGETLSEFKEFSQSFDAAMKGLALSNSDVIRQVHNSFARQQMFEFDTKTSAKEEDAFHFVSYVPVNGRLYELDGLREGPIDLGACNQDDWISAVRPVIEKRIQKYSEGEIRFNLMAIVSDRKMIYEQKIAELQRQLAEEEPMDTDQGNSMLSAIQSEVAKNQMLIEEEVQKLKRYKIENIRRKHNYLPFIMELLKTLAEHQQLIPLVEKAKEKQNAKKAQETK
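Material: human UCH37 enzyme supplied as purified proteasome complex. Measure: % inhibition of Ub-AMC cleavage fluorescence. Medium: pH 7.4 Tris-HCl (50 mM) with ovalbumin, ATP-MgCl2, DTT. Times: 30 min preincubation with enzyme, 25 min cleavage at room temperature. Detection: AMC fluorescence intensity at 355/460 nm.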
Rce1 inhib: yeast Rce1p protease inhibitors, primary screen, biochemical, fluorescence, cell-free homogeneous; CAAX prenyl protease 2 (Saccharomyces cerevisiae (strain ATCC 204508 / S288c)), Q03530; yeast membranes, quenched prenylated peptide cleavage fluorescence; calls only; actives 0.27% (n = 290,000); AID 2563, 2010;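 active means fall in fluorescence gain of 50% or more versus controls, with final raw signal at or below 3038400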;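 further: plate controls were neutral control wells for no effect and wells lacking membranes for full effect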
Target sequence (Q03530 whole entry, looked up): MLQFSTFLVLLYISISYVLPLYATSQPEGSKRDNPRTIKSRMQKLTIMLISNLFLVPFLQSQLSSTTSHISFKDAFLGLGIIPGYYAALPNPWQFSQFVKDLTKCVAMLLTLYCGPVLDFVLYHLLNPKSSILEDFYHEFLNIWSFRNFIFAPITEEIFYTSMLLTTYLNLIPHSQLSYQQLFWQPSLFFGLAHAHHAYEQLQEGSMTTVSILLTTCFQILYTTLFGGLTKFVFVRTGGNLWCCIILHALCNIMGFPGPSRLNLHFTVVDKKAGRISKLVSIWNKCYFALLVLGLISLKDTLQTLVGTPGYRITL
PG9 binder: binders of HIV-1 gp120 antibody PG9, primary screen, biochemical, TR-FRET; HIV-1 gp120 / PG9 antibody interaction; TR-FRET gp120-PG9 antibody binding; inhibition, % at 6.7 µM; actives 0.43% (n = 360,000); in the data active means inhibition above about 8.5%
CR mimetic SO: reduction of superoxide in aged yeast, primary screen, HTS; S. cerevisiae aged cells, superoxide DHE fluorescence; active compounds read low; superoxide response (% of plate mean), % at 10 µM; actives 0.18% (n = 330,000);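 active means superoxide response under a set limit, about three screen SD below normal, cut at about 65% in these data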;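 further: yeast aged for seven days with compound at 30 °C before DHE staining; 100% = average MFI of all compound-treated wells on the plate with controls excluded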
NR1D1 modulator: modulators of Rev-erb alpha DNA binding, primary screen, biochemical, FITC-DNA, fluorescence polarization, uHTS. AID 1259318, 2017. actives 0.79% (n = 370,000). activity, % at 10 µM. Rev-erbα–FITC-DNA binding, 90 min;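 active means activity above about 14%, limit read from the data; passing the limit was not always enough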;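 further: 0% = DMSO wells with 35 nM protein and 100% = DMSO wells with 750 nM protein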
beta cell repl: inducers of MIN6 beta-cell proliferation, primary screen, ATP luminescence, uHTS | MIN6 cells proliferation, ATPlite luminescence, 48 h; cells starved in 0.2% serum; 100% = growth in 10% serum | proliferation, % at 10 µM | actives 0.29% (n = 330,000) | AID 2380, 2010;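 active means compounds whose signal lies at least 3.5 SD above the mean of all wells on their plate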;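 further: 0% = DMSO-treated cells in low-serum medium and 100% = 10% serum control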
An asterisk follows results filed as active; i = inactive; nt = no result given; + = active, no number.

SMILES | UCH37 DUB inh | Rce1 inhib | PG9 binder | CR mimetic SO | NR1D1 modulator | beta cell repl
COc1cc2cc(C(=O)O)[nH]c2c(OC)c1OC | -17.7 | + | -2.1 | 113.3 | nt | -0.3
COC(=O)C1=C(C(=O)OC)[C@@H]2N(C)c3ccc(OC)cc3[C@@]23C[C@@H](C(=O)OC)N(C(=O)c2cccs2)C3=N1 | 41.9* | i | nt | 96.5 | nt | -0.6
OCCN1CCN(CC#CCn2c3ccccc3c3ccccc32)CC1 | 22.7* | i | -0.8 | 99.9 | -3.2 | -0.5
CC(=NNS(=O)(=O)c1ccc(Br)cc1)c1c[nH]c2ccccc12 | 1.2 | nt | nt | nt | nt | nt
O=C(CSc1ncnc2nc[nH]c12)c1ccc(Cl)cc1 | 3.5 | i | 2.7 | 101.6 | -4.0 | -3.7
CC1CCN(C(=O)c2[nH]cnc2C(=O)NCc2ccc(CNC(=O)OC(C)(C)C)cc2)CC1 | 28.2* | nt | 1.6 | 102.0 | 2.1 | -3.9
COc1ccccc1-c1nc(-c2ccncc2)no1 | -2.1 | i | 0.3 | 141.8 | -5.3 | -0.9
CC(C)C(NC(=O)c1ccco1)C(=O)NCC(c1ccco1)N1CCCCC1 (centres undefined) | -0.9 | + | -0.6 | 104.6 | 0.2 | 0.2
Cc1oc2c(c1C(=O)NCc1cccnc1)C(=O)c1ccccc1C2=O | 21.9* | i | nt | 177.1 | nt | -6.2
CCOC(=O)c1sc2nc(C3CC3)cc(-c3ccc(OC)cc3)c2c1N | -59.7 | + | 0.3 | 115.4 | 3.3 | -0.2
CCOc1ccc(N(Cc2ccc(OC)cc2)C(=O)c2ccco2)cc1 | nt | + | -1.5 | 85.4 | 1.6 | -1.9
Cc1c(C)c2c(OCC(=O)NCc3ccncc3)cc3c(c2oc1=O)CCC(C)(C)O3 | -196.3 | + | 0.7 | 100.0 | -13.4 | 0.9
COC(=O)c1nc(N)sc1-c1ccc(Cl)c(Cl)c1 | -40.0 | + | 0.4 | 98.2 | 2.3 | -1.2
C#CCn1cc(C=NNC(=O)COc2cccc3cccnc23)c2ccccc21 | 2.0 | nt | nt | nt | nt | nt
CC(/C=C/C=C/c1ccccc1)=N\NC(=O)c1cccnc1 | nt | i | -7.2 | 90.4 | -5.2 | -3.1
Cc1ccccc1NC(=O)CSc1nc(COc2ccccc2)nc2ccccc12 | 2.8 | nt | 2.3 | 90.3 | -1.9 | 0.8
CC(=NNC(=O)c1ccccn1)c1ccc(C(=O)O)s1 | 11.7 | nt | nt | nt | nt | nt
Cc1ccc(O)c(CNc2cnc3ccccc3c2)c1 | -66.4 | + | -0.2 | 101.8 | 9.2 | 1.8
CC[n+]1c(/C=C/N(C)c2ccccc2)oc2ccccc21 | 20.5* | i | 0.0 | 106.2 | 0.7 | 0.0
O=C1NNC(c2ccccc2)=N/C1=C\c1ccccc1 | 23.2* | i | -0.8 | 98.4 | 2.6 | -0.5
COc1ccc(-c2ccc3oc(-c4ccc(OC)cc4)c(-c4ccc(OC)cc4)c3c2)cc1 | -67.3 | + | 1.6 | nt | -2.6 | -3.8
COc1cc2c(cc1OC)C(C)=NC1(CCCCC1)C2 | i | + | -0.2 | 106.8 | -0.8 | -0.3
O=C(COC(=O)c1ccc2ncsc2c1)Nc1ccccc1Cl | -1.3 | nt | 4.2 | 39.7* | 3.8 | -0.7
O=C(NCCOc1ccccc1)c1n[nH]c(=O)c2ccccc12 | 1.8 | i | 1.0 | 100.4 | 1.6 | -2.8
COc1ccc(CCN2CCC(Nc3nc4ccccc4n3Cc3ccc(F)cc3)CC2)cc1 | 3.8 | i | 0.9 | 96.1 | -7.0 | -7.5
SMILES | UCH37 DUB inh | Rce1 inhib | PG9 binder | CR mimetic SO | NR1D1 modulator | beta cell repl
COc1ccc(C=NNC(=O)c2cc(Br)ccc2O)cc1Cn1cc(Cl)cn1 | -56.6 | nt | nt | nt | nt | nt
O=S(=O)(c1ccccc1)N1CCN(c2cc(-c3ccccc3)nc3ncnn23)CC1 | -3.0 | i | -0.5 | 85.4 | 17.2 | -6.0
CC(=O)c1c(O)cc(O)c(C(C)=O)c1O | 9.2 | + | nt | 123.0 | nt | -6.1
CC1=C(/C=C/C(C)=C/C=C/C(C)=C/CO)C(C)(C)CCC1 | 78.4* | i | -1.1 | 99.6 | 5.6 | -5.3
COc1ccc(NC(=O)c2cc(-c3cc(Cl)ccc3OC)n[nH]2)cc1OC | nt | nt | 0.2 | nt | 8.0 | nt
CCn1c(=O)cc(SCC(=O)Nc2ccc(C)cn2)c2ccccc21 | 3.3 | i | 22.5* | 92.7 | -2.9 | -4.8
N#CC(c1ccccc1)N(CCCCl)C(=O)c1ccccc1 (centres undefined) | 20.8* | i | -1.2 | 96.2 | 2.7 | 0.7
O=C(Oc1ccc2cc(Br)ccc2c1)N1CCCCCC1 | nt | i | nt | 57.7* | nt | -2.5
O=C(NCC1CC1)c1ccc(Nc2nc3ccc(Br)cc3[nH]2)cc1 | 1.6 | + | 2.7 | 100.7 | 3.6 | -1.7
CCc1cc(=O)oc2c3c(cc(OCC(=O)NCCCCCC(=O)O)c12)OC(C)(C)CC3 | i | + | 2.6 | 99.2 | -4.1 | 5.7
COC(=O)Cn1c(=NC(=O)c2cc(-c3cccs3)nc3ccccc23)sc2cc(S(N)(=O)=O)ccc21 | nt | i | -1.8 | 115.2 | 3.3 | 0.0
Cc1cc(C)nc(NN=Cc2sccc2C)n1 | 7.4 | nt | nt | nt | nt | nt
O=C(NCCc1ccc(O)cc1)c1ccc(Cl)cc1 | 31.4* | i | -1.7 | 97.0 | 4.5 | -4.7
O=C1NC(Cc2ccc(O)cc2)c2nc3ccc(Cl)cc3c(=O)n2-c2cc3ccccc3cc21 (centres undefined) | nt | nt | 0.2 | nt | 2.3 | nt
Nc1cccc2nc3ccccc3cc12 | -122.9 | + | nt | 116.6 | nt | -8.0
C=CCn1c(=O)c(C(=O)NC2CC2)c(O)c2cc(OC)c(OC)cc21 | -3.6 | i | 5.9 | 99.2 | 19.8 | -4.5
COc1cc(C(=O)NCC(=O)NN=Cc2c(C)[nH]c3ccccc23)cc(OC)c1OC | 6.6 | nt | nt | nt | nt | nt
COCc1c(Br)c(C)[nH]c(=O)c1C#N | -85.3 | + | 2.8 | 115.2 | 0.3 | -0.9
CN(C)/C=N/c1c(C#N)cnn1-c1ccccc1 | nt | i | -0.4 | 106.0 | -2.8 | -0.7
CCOc1ccc(C(=O)NN=C(C)C2C(=O)c3ccccc3C2=O)cc1 | 6.6 | nt | nt | nt | nt | nt
C1CCC(NC2=NCCO2)CC1 | nt | nt | -1.0 | nt | 1.7 | nt
c1ccc(CNc2nc(NCc3ccccc3)c3ccccc3n2)cc1 | -48.0 | + | nt | 90.8 | nt | -3.3
CCOc1ccc(CCNC(=O)CSc2cc(=O)n(C)c3ccccc23)cc1OCC | 3.5 | i | -2.7 | 98.8 | 2.3 | 0.0*
NC(=NOC(=O)c1ccc(Cl)c([N+](=O)[O-])c1)c1ccccn1 | 3.0 | nt | nt | nt | nt | nt
